Key:
[1] = test system: A549; test: Antiproliferative activity against human A549 cells assessed as inhibition of cell growth at 1.5 uM incubated for 48 hrs by MTT assay relative to control; type: functional; conditions: A549, 48 h, read-out: GI
[2] = test system: A549; test: Antiproliferative activity against human A549 cells assessed as inhibition of cell growth incubated for 48 hrs by MTT assay; type: functional, cell-based; conditions: A549, 48 h
In short: (§1)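 MTT read-out. Cells seeded at 5.0 × 10⁴ cells/ml and cultured 24 h, then exposed to the drug over a range of concentrations for 48 h, with matching DMSO as control. MTT (5 mg/ml) added for 4 h, supernatant removed, formazan dissolved in DMSO, OD read at 570 nm. Run in triplicate, mean ± SD (n = 3).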

[3] = test system: MCF7; test: Antiproliferative activity against human MCF7 cells assessed as inhibition of cell growth incubated for 48 hrs by MTT assay; type: functional, cell-based; conditions: MCF7, 48 h; in short: as §1
[4] = test system: HOS; test: Antiproliferative activity against human HOS cells assessed as inhibition of cell growth incubated for 48 hrs by MTT assay; type: functional, cell-based; in short: as §1
[5] = test system: HepG2; test: Antiproliferative activity against human HepG2 cells assessed as inhibition of cell growth incubated for 48 hrs by MTT assay; type: functional, cell-based; conditions: HepG2, 48 h; in short: as §1

SMILES | inhibition of growth at 1.5 µM [1] [%] | further results
CC1=C(O)C(=O)C=C2C1=CC=C1[C@@]2(C)CC[C@@]2(C)[C@@H]3C[C@](C)(C(=O)OCCCCOC(=O)/C=C/c4ccc(C)cc4)CC[C@]3(C)CC[C@]12C | 19.9 | –
CC1=C(O)C(=O)C=C2C1=CC=C1[C@@]2(C)CC[C@@]2(C)[C@@H]3C[C@](C)(C(=O)OCCCCOC(=O)/C=C/c4ccc(F)cc4)CC[C@]3(C)CC[C@]12C | 14.7 | –
COc1ccc(/C=C/C(=O)OCCOC(=O)[C@]2(C)CC[C@]3(C)CC[C@]4(C)C5=CC=C6C(=CC(=O)C(O)=C6C)[C@]5(C)CC[C@@]4(C)[C@@H]3C2)cc1 | 35.3 | –
CC1=C(O)C(=O)C=C2C1=CC=C1[C@@]2(C)CC[C@@]2(C)[C@@H]3C[C@](C)(C(=O)OCCOC(=O)/C=C(\C#N)c4ccc(C)cc4)CC[C@]3(C)CC[C@]12C | 20.4 | –
CC1=C(O)C(=O)C=C2C1=CC=C1[C@@]2(C)CC[C@@]2(C)[C@@H]3C[C@](C)(C(=O)OCCOC(=O)/C=C/c4ccc(F)cc4)CC[C@]3(C)CC[C@]12C | 27.7 | –
COC(=O)[C@]12CCC(C)(C)C[C@H]1[C@H]1C(=O)C=C3[C@@]4(C)C=C(C#N)C(=O)C(C)(C)[C@@H]4CC[C@@]3(C)[C@]1(C)CC2 [BARDOXOLONE METHYL] | – | IC50 [2]: 520 nM; IC50 [3]: 850 nM; IC50 [4]: 660 nM; IC50 [5]: 520 nM
CC1=C(O)C(=O)C=C2C1=CC=C1[C@@]2(C)CC[C@@]2(C)[C@@H]3C[C@](C)(C(=O)OCCCOC(=O)/C=C(\C#N)c4ccc(C)cc4)CC[C@]3(C)CC[C@]12C | 21.6 | –
COc1ccc(/C=C/C(=O)OCCCCOC(=O)[C@]2(C)CC[C@]3(C)CC[C@]4(C)C5=CC=C6C(=CC(=O)C(O)=C6C)[C@]5(C)CC[C@@]4(C)[C@@H]3C2)cc1 | 20.6 | –
CC1=C(O)C(=O)C=C2C1=CC=C1[C@@]2(C)CC[C@@]2(C)[C@@H]3C[C@](C)(C(=O)OCCOC(=O)/C(C#N)=C/c4ccc(F)cc4)CC[C@]3(C)CC[C@]12C | 26.1 | –
CC1=C(O)C(=O)C=C2C1=CC=C1[C@@]2(C)CC[C@@]2(C)[C@@H]3C[C@](C)(C(=O)OCCCOC(=O)/C=C(\C#N)c4ccc(C(F)(F)F)cc4)CC[C@]3(C)CC[C@]12C | 24.5 | –
CC1=C(O)C(=O)C=C2C1=CC=C1[C@@]2(C)CC[C@@]2(C)[C@@H]3C[C@](C)(C(=O)OCCCCOC(=O)/C=C/c4ccc(C(F)(F)F)cc4)CC[C@]3(C)CC[C@]12C | 6.19 | –
CC1=C(O)C(=O)C=C2C1=CC=C1[C@@]2(C)CC[C@@]2(C)[C@@H]3C[C@](C)(C(=O)OCCCCOC(=O)/C(C#N)=C/c4ccccc4)CC[C@]3(C)CC[C@]12C | 16.2 | –
COc1ccc(/C=C(\C#N)C(=O)OCCCOC(=O)[C@]2(C)CC[C@]3(C)CC[C@]4(C)C5=CC=C6C(=CC(=O)C(O)=C6C)[C@]5(C)CC[C@@]4(C)[C@@H]3C2)cc1 | 18.6 | –
CC1=C(O)C(=O)C=C2C1=CC=C1[C@@]2(C)CC[C@@]2(C)[C@@H]3C[C@](C)(C(=O)OCCCOC(=O)/C=C/c4ccc(C(F)(F)F)cc4)CC[C@]3(C)CC[C@]12C | 37.6 | –
CC1=C(O)C(=O)C=C2C1=CC=C1[C@@]2(C)CC[C@@]2(C)[C@@H]3C[C@](C)(C(=O)OCCOC(=O)/C=C(\C#N)c4ccc(C(F)(F)F)cc4)CC[C@]3(C)CC[C@]12C | 33.3 | –
CC1=C(O)C(=O)C=C2C1=CC=C1[C@@]2(C)CC[C@@]2(C)[C@@H]3C[C@](C)(C(=O)OC/C=C/COC(=O)/C=C(\C#N)c4ccccc4)CC[C@]3(C)CC[C@]12C | – | IC50 [2]: 3540 nM; IC50 [3]: 2860 nM; IC50 [4]: 4780 nM; IC50 [5]: 3450 nM
CC1=C(O)C(=O)C=C2C1=CC=C1[C@@]2(C)CC[C@@]2(C)[C@@H]3C[C@](C)(C(=O)OCCCOC(=O)/C=C/c4ccccc4)CC[C@]3(C)CC[C@]12C | 33.2 | –
CC1=C(O)C(=O)C=C2C1=CC=C1[C@@]2(C)CC[C@@]2(C)[C@@H]3C[C@](C)(C(=O)OCCCCOC(=O)/C(C#N)=C/c4ccc(C)cc4)CC[C@]3(C)CC[C@]12C | 16.5 | –
CC1=C(O)C(=O)C=C2C1=CC=C1[C@@]2(C)CC[C@@]2(C)[C@@H]3C[C@](C)(C(=O)OCCCCOC(=O)/C=C(\C#N)c4ccccc4)CC[C@]3(C)CC[C@]12C | 3.19 | –
CC1=C(O)C(=O)C=C2C1=CC=C1[C@@]2(C)CC[C@@]2(C)[C@@H]3C[C@](C)(C(=O)OCCCOC(=O)/C=C/c4ccc(F)cc4)CC[C@]3(C)CC[C@]12C | 37.6 | –
CC1=C(O)C(=O)C=C2C1=CC=C1[C@@]2(C)CC[C@@]2(C)[C@@H]3C[C@](C)(C(=O)OC/C=C/COC(=O)/C=C(\C#N)c4ccc(F)cc4)CC[C@]3(C)CC[C@]12C | – | IC50 [2]: 1840 nM; IC50 [3]: 1110 nM; IC50 [4]: 1330 nM; IC50 [5]: 2740 nM
CC1=C(O)C(=O)C=C2C1=CC=C1[C@@]2(C)CC[C@@]2(C)[C@@H]3C[C@](C)(C(=O)OCCOC(=O)/C=C/c4ccccc4)CC[C@]3(C)CC[C@]12C | 23 | –

SMILES | inhibition of growth at 1.5 µM [1] [%] | further results
CC1=C(O)C(=O)C=C2C1=CC=C1[C@@]2(C)CC[C@@]2(C)[C@@H]3C[C@](C)(C(=O)OCCCCOC(=O)/C=C(\C#N)c4ccc(C)cc4)CC[C@]3(C)CC[C@]12C | 9.74 | –
CC1=C(O)C(=O)C=C2C1=CC=C1[C@@]2(C)CC[C@@]2(C)[C@@H]3C[C@](C)(C(=O)OCCOC(=O)/C(C#N)=C/c4ccc(C(F)(F)F)cc4)CC[C@]3(C)CC[C@]12C | 16 | –
COc1ccc(/C=C(\C#N)C(=O)OCCOC(=O)[C@]2(C)CC[C@]3(C)CC[C@]4(C)C5=CC=C6C(=CC(=O)C(O)=C6C)[C@]5(C)CC[C@@]4(C)[C@@H]3C2)cc1 | 16.6 | –
CC1=C(O)C(=O)C=C2C1=CC=C1[C@@]2(C)CC[C@@]2(C)[C@@H]3C[C@](C)(C(=O)OCCOC(=O)/C(C#N)=C/c4ccc(C)cc4)CC[C@]3(C)CC[C@]12C | 29.9 | –
COc1ccc(/C=C(\C#N)C(=O)OCCCCOC(=O)[C@]2(C)CC[C@]3(C)CC[C@]4(C)C5=CC=C6C(=CC(=O)C(O)=C6C)[C@]5(C)CC[C@@]4(C)[C@@H]3C2)cc1 | 3.07 | –
CC1=C(O)C(=O)C=C2C1=CC=C1[C@@]2(C)CC[C@@]2(C)[C@@H]3C[C@](C)(C(=O)OCCCCOC(=O)/C=C(\C#N)c4ccc(F)cc4)CC[C@]3(C)CC[C@]12C | 32.1 | –
COc1ccc(/C(C#N)=C/C(=O)OC/C=C/COC(=O)[C@]2(C)CC[C@]3(C)CC[C@]4(C)C5=CC=C6C(=CC(=O)C(O)=C6C)[C@]5(C)CC[C@@]4(C)[C@@H]3C2)cc1 | – | IC50 [2]: 1340 nM; IC50 [3]: 1440 nM; IC50 [4]: 1790 nM; IC50 [5]: 2710 nM
CC1=C(O)C(=O)C=C2C1=CC=C1[C@@]2(C)CC[C@@]2(C)[C@@H]3C[C@](C)(C(=O)OCCCCOC(=O)/C(C#N)=C/c4ccc(C(F)(F)F)cc4)CC[C@]3(C)CC[C@]12C | 7.85 | –
CC1=C(O)C(=O)C=C2C1=CC=C1[C@@]2(C)CC[C@@]2(C)[C@@H]3C[C@](C)(C(=O)OCCCCOC(=O)/C=C(\C#N)c4ccc(C(F)(F)F)cc4)CC[C@]3(C)CC[C@]12C | 18.3 | –
CC1=C(O)C(=O)C=C2C1=CC=C1[C@@]2(C)CC[C@@]2(C)[C@@H]3C[C@](C)(C(=O)OCCCCOC(=O)/C(C#N)=C/c4ccc(F)cc4)CC[C@]3(C)CC[C@]12C | 19 | –
CC1=C(O)C(=O)C=C2C1=CC=C1[C@@]2(C)CC[C@@]2(C)[C@@H]3C[C@](C)(C(=O)OCCOC(=O)/C=C/c4ccc(C)cc4)CC[C@]3(C)CC[C@]12C | 28.6 | –
CC1=C(O)C(=O)C=C2C1=CC=C1[C@@]2(C)CC[C@@]2(C)[C@@H]3C[C@](C)(C(=O)OCCCOC(=O)/C(C#N)=C/c4ccc(C(F)(F)F)cc4)CC[C@]3(C)CC[C@]12C | 19.4 | –
CC1=C(O)C(=O)C=C2C1=CC=C1[C@@]2(C)CC[C@@]2(C)[C@@H]3C[C@](C)(C(=O)OCCCOC(=O)/C=C/c4ccc(C)cc4)CC[C@]3(C)CC[C@]12C | 29.1 | –
CC1=C(O)C(=O)C=C2C1=CC=C1[C@@]2(C)CC[C@@]2(C)[C@@H]3C[C@](C)(C(=O)OCCCOC(=O)/C(C#N)=C/c4ccc(C)cc4)CC[C@]3(C)CC[C@]12C | 34.7 | –
CC1=C(O)C(=O)C=C2C1=CC=C1[C@@]2(C)CC[C@@]2(C)[C@@H]3C[C@](C)(C(=O)OCCCCOC(=O)/C=C/c4ccccc4)CC[C@]3(C)CC[C@]12C | 13.3 | –
CC1=C(O)C(=O)C=C2C1=CC=C1[C@@]2(C)CC[C@@]2(C)[C@@H]3C[C@](C)(C(=O)OCCOC(=O)/C=C/c4ccc(C(F)(F)F)cc4)CC[C@]3(C)CC[C@]12C | 26 | –
CC1=C(O)C(=O)C=C2C1=CC=C1[C@@]2(C)CC[C@@]2(C)[C@@H]3C[C@](C)(C(=O)OCCCOC(=O)/C(C#N)=C/c4ccc(F)cc4)CC[C@]3(C)CC[C@]12C | 25 | –
COc1ccc(/C(C#N)=C/C(=O)OCCCCOC(=O)[C@]2(C)CC[C@]3(C)CC[C@]4(C)C5=CC=C6C(=CC(=O)C(O)=C6C)[C@]5(C)CC[C@@]4(C)[C@@H]3C2)cc1 | 9.57 | –
COc1ccc(/C=C/C(=O)OCCCOC(=O)[C@]2(C)CC[C@]3(C)CC[C@]4(C)C5=CC=C6C(=CC(=O)C(O)=C6C)[C@]5(C)CC[C@@]4(C)[C@@H]3C2)cc1 | 34.1 | –
CC1=C(O)C(=O)C=C2C1=CC=C1[C@@]2(C)CC[C@@]2(C)[C@@H]3C[C@](C)(C(=O)OCCCOC(=O)/C(C#N)=C/c4ccccc4)CC[C@]3(C)CC[C@]12C | 19.1 | –
CC1=C(O)C(=O)C=C2C1=CC=C1[C@@]2(C)CC[C@@]2(C)[C@@H]3C[C@](C)(C(=O)OCCOC(=O)/C(C#N)=C/c4ccccc4)CC[C@]3(C)CC[C@]12C | 24.3 | –
